# In the library only some 4.1% were active in any assay of this set; here they are far more common.
# KCNQ1 pot: potentiators or activators of KCNQ1 channel, primary screen, cell-based, thallium flux, high-throughput | CHO-K1 KCNQ1, thallium flux FluxOR fluorescence; active compounds read high | 310,000 compounds, 0.35% hits | Potassium voltage-gated channel subfamily KQT member 1 (Homo sapiens), P51787 | AID 2648, 2010 | B-score at 10 µM;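 active = fluorescence ratio B-score, a plate-corrected score, at least three library SD, with initial intensity B-score within 5 SD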
#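 Test system: CHO-K1 cells stably expressing KCNQ1 / Medium: assay buffer / Also added: depolarizing K+/Tl+ stimulus, K2SO4 and Tl2SO4 each 12.5 mM in 5x stock / Incubation: 90 min dye loading and 20 min compound exposure, both at room temperature / Signal: thallium influx via FluxOR fluorescence, kinetic imaging / Evaluation: B score of baseline-normalized fluorescence ratio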
# KCNK3 inh: human KCNK3 channel inhibitors, primary screen, CHO cells, FluxOR thallium flux, B-score; B-score at 10 µM; AID 602410, 2012; FluxOR fluorescence; active compounds read low; 340,000 compounds, 0.84% hits;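 active = B-score under library mean minus 4 SD, starting fluorescence ratio at most library mean plus 5 SD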;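 note: more negative B-score means stronger inhibition of thallium flux through KCNK3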
# KCNK9 block: KCNK9 potassium channel inhibitors, primary screen, HEK293 cells, thallium flux; Potassium channel subfamily K member 9 (Homo sapiens), Q9NPC2; 310,000 compounds, 1.2% hits; B-score at 10 µM; FluxOR thallium flux fluorescence; active compounds read low;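 active = ratio B-score over 3 SD below the library mean, with starting fluorescence within 5 SD of its mean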;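 note: negative B-score means less thallium flux so channel inhibition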
# Cl transport mod: KCC2 cotransporter modulators, thallium flux, primary screen, cell-based, HEK293 KCC2, FluoZin-2 fluorescence, MLSMR | Solute carrier family 12 member 5 (Homo sapiens), Q9H2X9 | KCC2 cells, thallium flux FluoZin-2 fluorescence | B-score of Tl+ flux slope (higher = more flux/activation; lower = inhibition) at 10 µM | 190,000 compounds, 2.2% hits;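 active = thallium flux slope and its plate-corrected score both differing from the plate sample mean at a set confidence after two filtering rounds, in either direction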;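 note: slope of fluorescence scaled to starting intensity during 10 to 20 s after thallium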
# Target sequence (Q9H2X9 whole entry, looked up): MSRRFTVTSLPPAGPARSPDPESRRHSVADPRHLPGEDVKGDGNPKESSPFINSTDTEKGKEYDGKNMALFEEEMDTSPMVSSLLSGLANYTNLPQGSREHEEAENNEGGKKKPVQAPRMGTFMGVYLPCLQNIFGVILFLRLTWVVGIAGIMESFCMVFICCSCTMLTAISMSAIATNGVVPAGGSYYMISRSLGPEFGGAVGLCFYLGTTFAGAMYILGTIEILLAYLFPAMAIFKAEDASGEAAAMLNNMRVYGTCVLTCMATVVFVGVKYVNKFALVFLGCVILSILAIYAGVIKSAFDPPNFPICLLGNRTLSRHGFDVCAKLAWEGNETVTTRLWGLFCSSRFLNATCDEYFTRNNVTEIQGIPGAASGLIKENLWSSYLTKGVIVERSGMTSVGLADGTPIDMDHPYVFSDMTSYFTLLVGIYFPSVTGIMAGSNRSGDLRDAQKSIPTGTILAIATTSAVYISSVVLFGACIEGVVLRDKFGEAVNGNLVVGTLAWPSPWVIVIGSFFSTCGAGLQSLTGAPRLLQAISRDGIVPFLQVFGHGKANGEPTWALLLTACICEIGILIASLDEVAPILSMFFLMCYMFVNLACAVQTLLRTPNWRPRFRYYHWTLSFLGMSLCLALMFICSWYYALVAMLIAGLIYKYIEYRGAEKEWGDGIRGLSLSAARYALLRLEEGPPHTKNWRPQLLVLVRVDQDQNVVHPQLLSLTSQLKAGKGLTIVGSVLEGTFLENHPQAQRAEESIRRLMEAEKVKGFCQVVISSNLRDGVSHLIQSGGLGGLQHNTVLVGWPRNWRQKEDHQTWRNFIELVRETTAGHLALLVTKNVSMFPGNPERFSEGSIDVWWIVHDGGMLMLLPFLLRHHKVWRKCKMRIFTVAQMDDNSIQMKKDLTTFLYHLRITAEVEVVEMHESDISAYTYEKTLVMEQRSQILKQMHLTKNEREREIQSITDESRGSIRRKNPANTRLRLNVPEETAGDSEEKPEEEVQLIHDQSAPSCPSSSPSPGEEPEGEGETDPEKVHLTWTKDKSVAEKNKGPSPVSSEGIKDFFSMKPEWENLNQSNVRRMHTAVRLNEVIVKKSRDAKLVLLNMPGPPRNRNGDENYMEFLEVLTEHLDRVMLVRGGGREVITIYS
# hERG protect: hERG rescue from dofetilide block, primary screen, cell-based, CHO-hERG, FluxOR thallium flux, dofetilide IC70 | dofetilide IC70 present | activation (rescue from dofetilide block), less the hit threshold, % at 10 µM | 310,000 compounds, 0.51% hits | AID 1511, 2009;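 active = activation above the mean of controls blocked by dofetilide plus 5 SD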;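 note: thallium influx through hERG after potassium depolarization seen as dye fluorescence rise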
# KCNQ1 inh: inhibitors of human KCNQ1 channel, primary screen, cell-based, thallium flux, high-throughput; B-score at 10 µM; 310,000 compounds, 1.3% hits; AID 2642, 2010; CHO-K1 KCNQ1, FluxOR thallium flux fluorescence; active compounds read high;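 active = compounds whose thallium flux B-score, printed positive for inhibition, exceeds three library SD while starting fluorescence stays within three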;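 note: channel opened by potassium depolarization with thallium stimulus after 20 min compound exposure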
# Numbers without * were called inactive; i = inactive; . = no result given.
SMILES,KCNQ1 pot,KCNK3 inh,KCNK9 block,Cl transport mod,hERG protect,KCNQ1 inh
O=C(Nc1cccc2c1C(=O)NC2=O)c1cccnc1Cl,i,i,i,-0.956,6.1*,i
O=C(COc1ccc2c3c(c(=O)oc2c1)CCC3)N[C@@H](Cc1ccccc1)C(=O)O,i,i,i,.,5.3*,i
Cc1ccc(C(=O)N/C(=C\c2ccco2)C(=O)NCCN2CCOCC2)cc1C,i,i,i,.,-6.8,i
CN(C)c1ccc(N=Nc2ccccc2C(=O)OCC(=O)Nc2ccccc2C(F)(F)F)cc1,i,i,i,-0.262,-12.2,6*
COc1ccc(CNC(=O)CCn2nc(C)c3c(C)n(-c4ccccc4)nc3c2=O)c(OC)c1,i,i,i,.,-1.8,i
COc1cc(OC)cc(C(=O)NNC(=O)CCC2CCCC2)c1,.,i,.,.,.,.
CC1CCCN(C(=O)NC2CC(=O)N(c3ccc4c(c3)OCCO4)C2)C1 (stereo not given),i,i,i,.,-12.4,i
Clc1ccc(CSc2nnc(CNc3cccc(Cl)c3)o2)cc1,i,i,i,-0.29,-7.4,6*
CN(N=Nc1ccc([N+](=O)[O-])cc1)c1ccccc1,i,i,i,i,-11.1,i
CC(C)CC(=O)NC(=S)Nc1nc(-c2cccc3ccccc23)cs1,34*,i,i,.,0.4,i
COc1ccc(CCN(C)C(=S)Nc2cccc(C)c2)cc1OC,i,i,i,.,-4.0,i
CC1(C)C[C@@H]2C[C@@](C)(CN2C(=O)c2cc(COc3cccc(C(F)(F)F)c3)on2)C1,i,i,i,.,-14.2,7*
Nc1nc(N)nc(C2C=CCCC2)n1 (stereo not given),.,i,.,.,.,.
Cc1ccc(/C=N\NC(=O)c2cc([N+](=O)[O-])cc([N+](=O)[O-])c2)o1,i,i,i,4.72*,-14.3,i
COc1cc(C(=O)NCC(c2ccc(F)cc2)N2CCOCC2)ccc1OCc1ccccc1Cl (stereo not given),i,i,i,.,-14.4,10*
CC[C@@]12C(=O)N(c3cccc(F)c3)C(=O)N1[C@H](c1ccc(Br)cc1)[C@@H]1C(=O)N(C(C)(C)C)C(=O)[C@@H]12,i,i,i,.,-4.8,i
COCCn1c(SCC(=O)N(C)C2CCS(=O)(=O)C2)nc2ccccc2c1=O (stereo not given),i,i,i,0.283,-9.3,i
COc1ccccc1OCCCn1cc(C#N)c2ccccc21,i,i,i,.,-1.1,i
COc1ccc(-n2c(-c3ccc(Cl)cc3)c[n+]3c2CCCCC3)cc1,i,i,i,0.484,-20.1,i
COc1ccc2c(c1)CCCC21NC(=O)N(CC(=O)N2CC(C)OC(C)C2)C1=O (stereo not given),.,i,.,.,.,.
Cc1cc(C)cc(NS(=O)(=O)c2ccc(NC(=S)NC(=O)c3cccs3)cc2)c1,i,i,i,0.186,-8.0,i
COc1ccc(C2CC(c3ccccc3)=NN2c2ccc(C(N)=O)cc2)cc1 (stereo not given),i,i,i,.,-8.5,10*
CCc1nc2sc3c(c2c(=S)[nH]1)CC(C)(C)OC3,i,i,i,.,-5.1,i
CCCOc1ccc(C(=O)Nn2c(C)nc3ccccc3c2=O)cc1,i,i,i,-0.146,6.5*,i
Cc1ccc(NC(=O)Nc2ccccc2F)cc1S(=O)(=O)N1CCOCC1,.,-10*,.,.,.,.
SMILES,KCNQ1 pot,KCNK3 inh,KCNK9 block,Cl transport mod,hERG protect,KCNQ1 inh
O=c1c2c(nc3c(-c4cccc(Br)c4)c[nH]n13)CCCC2,i,i,i,20.5*,-14.4,i
Fc1ccc(/C=N/n2c(-c3cccs3)n[nH]c2=S)cc1,10*,i,i,.,-13.3,i
CCOC(=O)c1c(N)sc(C(O)(C(F)(F)F)C(F)(F)F)c1-c1ccccc1,i,i,-7.53*,0.384,-18.4,i
COc1ccccc1C(=O)NNC(=O)c1ccc(Cl)cc1,i,i,i,-0.557,-1.3,i
COc1ccc2cc1Oc1ccc(cc1)CC1c3c(cc(OC)c4c3Oc3cc5c(cc3O4)CCNC5C2)CCN1C (stereo not given),i,i,i,-1.34,-20.1,9*
O=C(O)c1ccc(N2N=C(c3ccccc3)CC2c2ccccc2)cc1 (stereo not given),i,i,i,.,-11.7,i
CC(C)(C)C(=O)CC(=O)Nc1ccc(Cl)c(N)c1,i,i,i,.,4.9*,i
CCCCCCCCCC(=O)N[C@@H]1c2cc(OC)c(OC)cc2C[C@H]1O,.,i,.,.,.,.
CCCCN(CC)C(=O)CSc1nc2c(sc(=S)n2-c2ccc(OCC)cc2)c(=O)[nH]1,i,i,i,-1.24,-19.2,8*
CC(OC(=O)c1ccc(F)cc1)C(=O)Nc1nc(-c2cccc([N+](=O)[O-])c2)cs1 (stereo not given),i,i,-7.42*,-0.692,-5.4,i
CC1(C)CC(N2CCN(CCO)CC2)=CC(=S)N1,10*,i,i,-0.687,-6.1,i
Cc1cc(C(=O)CSc2nc3ccccc3c(=O)n2C)c(C)n1Cc1ccc2c(c1)OCO2,i,i,-7.93*,0.0351,-25.8,i
NC(=S)NN=C1Cc2cccc3cccc1c23,.,i,.,.,.,.
Cc1ccc(C2=NOC(=O)/C2=C\C=C\c2ccccc2)cc1,8*,i,i,0.235,0.5,i
O=C(c1cc([N+](=O)[O-])ccc1Cl)N1CCN(c2ccccc2)CC1,i,i,i,-1.26,-4.0,i
O=C(NCCn1cccn1)C1CCC(=O)N(CCc2ccccc2)C1 (stereo not given),i,i,i,.,-11.7,i
COc1ccccc1NS(=O)(=O)c1ccc2oc(SCc3ccc(F)cc3)nc2c1,i,i,i,-0.112,-21.9,i
CCCc1nccn1S(=O)(=O)c1cc(OC)ccc1OC,i,i,i,-0.396,-12.6,i
O=C(CSc1nnnn1-c1ccccc1)NCCCN1CCCC1=O,.,i,.,.,.,.
COc1cc(/C=N/N=C2/NC(=O)C(CC(=O)O)S2)ccc1OCc1ccc(Cl)cc1 (stereo not given),i,i,i,0.0521,3.2,i
COc1ccc2cc(C(C)C(=O)N3CCC(C)CC3)ccc2c1 (stereo not given),i,i,i,.,-10.6,i
O=C(CCCc1nc2ccccc2s1)NCc1ccccc1,i,i,i,-2.39,-8.3,i
